These results are taken from ChEMBL document CHEMBL4316593 (Eur J Med Chem, 2019).

The subject of this test is U-87 MG. Description: Cytotoxicity against human U87 cells assessed as reduction in cell proliferation at 100 uM measured after 48 hrs by trypan blue dye-based cell counting analysis. It is filed as functional. The conditions noted are these: U-87MG ATCC. In outline: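 Trypan blue viability assay. U87 (MEM, 10% FBS) or LN229 (DMEM, 5% FBS) cells were treated for 48hrs. Screening used 100 μM; the dose-response used 100, 75, 50, 25 and 10 μM. Cells were pelleted at 1200 rpm and live/dead cells counted by automated counter. Mortality % was taken relative to the DMSO control, and IC₅₀ derived from the dose-response curve. Cisplatin served as positive control.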

Active and inactive are the calls of the source. The rule behind the calls is not given here.

On to `CC(=O)/C(=N\Nc1ccc([N+](=O)[O-])cc1O)C(=O)c1ccccc1`, for which the result was Active.
As for `CC(=O)/C(=N\Nc1cc(S(=O)(=O)O)cc(S(=O)(=O)O)c1O)C(=O)c1ccccc1`, the result was inactive.
